TRPML3 ag = human mucolipin-3 channel agonism. HEK293 TRPML3-YFP, Fluo-8 calcium fluorescence; 100% = the carbachol control signal. Q8TDD5. activation, % at 3 µM. 220,000 tested, 0.29% active;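 active = activation above its plate's cutoff, the mean activation of the plate's test wells plus 3 SD, cut at about 12% in these data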
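system = HEK293 cells stably carrying human TRPML3-YFP | doses = one concentration, 3 µM nominal, 0.3% DMSO | timing = dye loading 1 h 37 °C then 30 min ambient, 125 s read | detection = Fluo-8 calcium dye fluorescence, ex 470-495, em 515-575 nm | benchmarks = high control carbachol 87 µM, low control DMSO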
V1R ag counter = V1a receptor agonism, counter-screen for OXTR agonists; P37288; CHO-V1R cells, Fluo-8 calcium fluorescence, agonist mode; 0% DMSO, 100% 3 nM vasopressin; activation, % at 3 µM; 320,000 tested, 0.25% active; AID 2797;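 active = activation above the mean activation of all tested compounds plus 3 SD, per screening run, cut at about 20% in these data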;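 also: signal is peak over basal fluorescence ratio across a 100 second FLIPR read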
TRPN1 ag = agonists of zebrafish TRPN1 channel; activation, % at 3 µM; AID 1424; HEK293 zebrafish TRPN1-YFP, Fluo-8 calcium fluorescence; 100% = response to 87 µM carbachol; 220,000 tested, 0.18% active;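 active = activation above its plate's cutoff, the mean activation of test wells on that plate plus 3 SD, cut at about 19% in these data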
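Material: zebrafish TRPN1-YFP in HEK293 cells. Doses: one dose of 3 µM, 0.3% DMSO. Incubation: dye 1 h 37 °C plus 30 min RT. Measured by: intracellular calcium fluorescence with Fluo-8.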
OXTR agonist = agonists of human oxytocin receptor. activation, % at 3 µM. 320,000 tested, 0.32% active. CHO-OTR cells, Fluo-8 calcium fluorescence; normalized: DMSO 0%, oxytocin 100%. P30559. AID 2435;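 active = activation above the mean of all tested compounds plus 3 SD, cutoff set per screening run, cut at about 20% in these data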;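 also: peak over basal fluorescence ratio from a 100 s FLIPR kinetic read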
Target sequence (P30559 whole entry, looked up): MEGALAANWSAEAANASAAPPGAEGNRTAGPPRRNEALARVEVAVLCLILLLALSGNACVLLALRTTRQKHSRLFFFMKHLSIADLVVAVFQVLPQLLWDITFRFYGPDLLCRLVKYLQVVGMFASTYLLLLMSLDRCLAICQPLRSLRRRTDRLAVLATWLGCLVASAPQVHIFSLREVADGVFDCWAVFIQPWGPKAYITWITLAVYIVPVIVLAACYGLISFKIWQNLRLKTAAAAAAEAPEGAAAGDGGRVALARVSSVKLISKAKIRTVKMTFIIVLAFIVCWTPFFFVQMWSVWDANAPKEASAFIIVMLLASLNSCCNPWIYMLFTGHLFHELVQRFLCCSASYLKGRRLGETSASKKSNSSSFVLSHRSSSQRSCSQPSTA
OXTR potentiator = human OXTR potentiation; P30559; CHO-OTR cells, Fluo-8 calcium fluorescence, potentiator mode; 0% = oxytocin EC15, 100% = EC100; activation, % at 3 µM; 320,000 tested, 0.061% active; AID 2445;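 active = activation above that plate's cutoff, the mean activation of tested compounds plus 3 SD, cut at about 6.6% in these data, passing the limit was not always enough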
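Material: CHO-OTR cells, human receptor; compound dosing: single dose, 3.0 µM nominal final compound concentration; schedule: 6 min compound pre-incubation at room temperature, 100 s kinetic read; measured by: kinetic Fluo-8 calcium fluorescence; read-out basis: % activation vs EC15 and EC100 oxytocin; controls: EC15 oxytocin alone as 0%, 75 nM oxytocin as 100%; replicates: singlicate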
OXTR ag confirm = human OXTR agonism, confirmation | shares compounds with OXTR agonist | CHO-OTR cells, Fluo-8 calcium fluorescence, agonist | activation, % at 3 µM | 390 tested, 20% active | AID 434963;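 active = mean activation above about 20% derived from the earlier single-dose screen, limit read from the data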;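 also: peak over minimum fluorescence ratio per well during a 100 second FLIPR read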
V1R ag counter 3x = V1R agonism in triplicate, counter-screen for OXTR agonists; shares compounds with OXTR agonist; CHO-V1R cells, Fluo-8 calcium fluorescence, agonist; activation, % at 3 µM; 390 tested, 10% active; AID 434991;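 active = mean activation over triplicate exceeds the hit threshold set in the earlier primary screen, cut at about 20% in these data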;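 also: peak over basal fluorescence ratio within a 100 second read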
Large screens that a line does not name were inactive (follow-up assays come after a bar, where shown). Most compounds without a hit are left out; they make up all but 0.55% or so of the library.

O=C(Nc1cccc(Cl)c1)Nc1cccc(Cl)c1	none
Cc1ccc(C)c(N2CCN(C(=O)c3cccn4c(=O)c5sccc5nc34)CC2)c1	OXTR agonist 31.0 | OXTR ag confirm inactive | V1R ag counter 3x inactive
COc1ccc(/C=N/NC(=O)c2ccoc2C)cc1CN1CCN(c2ccc(F)cc2)CC1	none (no result: TRPML3 ag, TRPN1 ag)
CCOC(=O)C1CN(S(=O)(=O)c2ccccc2)CCN1S(=O)(=O)c1ccccc1 (stereo unspecified)	none
COc1cc(/C=C/C(=O)OC(C)C(=O)Nc2c(C)n(C)n(-c3ccccc3)c2=O)ccc1O (stereo unspecified)	none (no result: TRPML3 ag, TRPN1 ag)
Cc1ccc(C)c(OCCC(=O)Nc2cccc(S(=O)(=O)N3CCCCC3)c2)c1	none (no result: TRPML3 ag, TRPN1 ag)
CN1/C(=C/c2cccc[n+]2CCO)Sc2ccccc21	none (no result: TRPML3 ag, TRPN1 ag)
CS(=O)(=O)N1CCC(Oc2ccccc2C(=O)N2CCNC(=O)C2)CC1	none
C=CCOc1ccc(CN(C)c2ccc(S(=O)(=O)N3CCN(C)CC3)cc2[N+](=O)[O-])cc1	none (no result: TRPML3 ag, TRPN1 ag)
CCOC(=O)C(C#N)(Cc1cc(OC)cc(OC)c1)Cc1cc(OC)cc(OC)c1	none (no result: TRPML3 ag, TRPN1 ag)
Cc1ccnc(N/C=C(\C#N)c2nc(-c3cccc(Br)c3)cs2)c1	OXTR agonist 30.9 | OXTR ag confirm 127.8 | V1R ag counter 3x 161.6
CCC(C)c1ccc(N(C(=O)c2ccco2)C(C(=O)NC2CCCC2)c2cccnc2)cc1 (stereo unspecified)	none (no result: TRPML3 ag, TRPN1 ag)
CS(=O)(=O)N(CC(=O)N1CCc2ccccc2C1)c1cccc(Br)c1	none (no result: TRPML3 ag, TRPN1 ag)
CCOc1ccc(CN(C)c2ccc(S(=O)(=O)N3CCN(C)CC3)cc2[N+](=O)[O-])cc1OC	OXTR agonist 22.3 (no result: TRPML3 ag, TRPN1 ag) | OXTR ag confirm inactive | V1R ag counter 3x inactive
C/C(=N/O)c1cc(C(C)(C)C)c(O)c(C(C)(C)C)c1	OXTR agonist 21 | OXTR ag confirm inactive | V1R ag counter 3x inactive
CCN(CC)c1ccc(/C=C/c2nc3ccccc3s2)cc1	none
O=C(COC(=O)c1cc(S(=O)(=O)N2CCCC2)ccc1O)Nc1ccc(SC(F)F)cc1	OXTR agonist 21.1 (no result: TRPML3 ag, TRPN1 ag) | OXTR ag confirm inactive | V1R ag counter 3x inactive
CCOc1ccc2nc(SCC(=O)NCc3ccc(S(N)(=O)=O)cc3)[nH]c2c1	none (no result: TRPML3 ag, TRPN1 ag)
COc1cccc(NC(=O)Nc2nc(SC(C)(C)C)ns2)c1	OXTR agonist 23 (no result: TRPML3 ag, TRPN1 ag) | OXTR ag confirm inactive | V1R ag counter 3x inactive
Cn1c(=O)[nH]c(=O)c2c1nc(N1CCCCC1)n2C/C=N/NC(=O)c1cc(Br)ccc1O	none
CN(/N=C/c1ccc(-c2ccc([N+](=O)[O-])cc2)o1)c1ccccc1	OXTR agonist 23 (no result: TRPML3 ag, TRPN1 ag) | OXTR ag confirm 96 | V1R ag counter 3x 100
O=[N+]([O-])c1ccc(O)c(-c2cc(C(F)(F)F)nc(-c3ccccc3)n2)c1	OXTR agonist 26 (no result: TRPML3 ag, TRPN1 ag) | OXTR ag confirm inactive | V1R ag counter 3x inactive
CN(CC(=O)Nc1cccc(F)c1)C(=O)CCc1nc2cc(S(=O)(=O)N3CCOCC3)ccc2n1C	none (no result: TRPML3 ag, TRPN1 ag)
CCCCNC(=O)CCCn1c(=S)[nH]c2cc3c(cc2c1=O)OCO3	OXTR agonist 22.0 | OXTR ag confirm inactive | V1R ag counter 3x inactive
COc1ccc(CCNCC(O)Cn2c3ccccc3c3ccccc32)cc1OC (stereo unspecified)	OXTR agonist 23 | OXTR ag confirm 24 | V1R ag counter 3x inactive
CC(=O)Nc1sc(C)c(C)c1C(=O)OCC(=O)N(C)C1CCS(=O)(=O)C1 (stereo unspecified)	none
O=C1/C(=C/c2ccccc2)N=C(N2CCOCC2)N1c1cccc(Cl)c1	OXTR agonist 26 | OXTR ag confirm inactive | V1R ag counter 3x inactive
O=C(Nc1cccc(F)c1)Nc1cccc(Cl)c1	OXTR agonist 20 (no result: TRPML3 ag, TRPN1 ag) | OXTR ag confirm inactive | V1R ag counter 3x inactive
CCOC(=O)/C(C#N)=C/Nc1ccccc1NS(=O)(=O)c1cccc(C(C)=O)c1	OXTR agonist 49.8 | OXTR ag confirm inactive | V1R ag counter 3x inactive
Cc1[nH]c2ccccc2c1C(=O)CN1C(=O)NC(C)(c2ccc(Cl)cc2Cl)C1=O (stereo unspecified)	OXTR agonist 32 | OXTR ag confirm 28 | V1R ag counter 3x inactive
O=C(NC(=S)NCCc1ccccn1)c1ccccc1	none
NS(=O)(=O)c1ccc(CCNC(=O)CNC(=O)c2ccc(Br)o2)cc1	none (no result: TRPML3 ag, TRPN1 ag)
Cn1c(CNC(=O)c2ccco2)nnc1SCC(=O)Nc1c(F)cc(F)cc1Br	none
O=Cc1[nH]c2ccccc2c1N(C(=O)CCl)c1ccc([N+](=O)[O-])cc1	OXTR agonist 21 | OXTR ag confirm inactive | V1R ag counter 3x inactive
COc1cc(CNCCc2c[nH]c3ccccc23)ccc1OCc1ccc(F)cc1	OXTR agonist 21.5 | OXTR ag confirm inactive | V1R ag counter 3x inactive
N#C/C(=C\c1ccc(N2CCOCC2)c([N+](=O)[O-])c1)c1nc2ccccc2[nH]1	none
Clc1ccc2c(c1)C(N1CCNCC1)Cc1ccccc1S2 (stereo unspecified)	OXTR agonist 29.4 | OXTR ag confirm 20.8 | V1R ag counter 3x inactive
CCSc1nsc(NC(=O)Nc2cccc(F)c2)n1	OXTR agonist 20 (no result: TRPML3 ag, TRPN1 ag) | OXTR ag confirm inactive | V1R ag counter 3x inactive
CC(C)(C)c1cc(NC(=O)COc2ccc(Br)cc2)n(-c2ccccc2)n1	none
O=c1c2cc(NC(=S)NCCCN3CCC(Cc4ccccc4)CC3)ccc2nc2n1CCCCC2	OXTR agonist 20 | OXTR ag confirm inactive | V1R ag counter 3x inactive
Cc1ccc(C(C(=O)NC2CCCC2)N(Cc2ccc(F)cc2)C(=O)c2snc(C(N)=O)c2N)o1 (stereo unspecified)	none (no result: TRPML3 ag, TRPN1 ag)
COc1cc(NC(=O)Cc2nn(C)c(=O)c3ccccc23)cc(OC)c1OC	none
CCC1(c2ccc(F)cc2)NC(=O)N(CC(=O)N2c3ccccc3CC2C)C1=O (stereo unspecified)	OXTR agonist 29 (no result: TRPML3 ag, TRPN1 ag) | OXTR ag confirm inactive | V1R ag counter 3x inactive
O=C(O)c1ccc(N/N=C/c2ccc(-c3ccccc3Cl)o2)cc1	OXTR agonist 23 | OXTR ag confirm inactive | V1R ag counter 3x inactive
COCCCN1CCN(C2Cc3ccccc3Sc3ccc(Cl)cc32)CC1 (stereo unspecified)	none
CO/N=C/c1ccc(N2CCN(C(=O)c3ccc(Cl)cc3Cl)CC2)c([N+](=O)[O-])c1	OXTR agonist 27 | OXTR ag confirm inactive | V1R ag counter 3x inactive
COC(=O)C(NC(=O)c1ccccc1C)(Nc1ncc(S(=O)(=O)c2ccc([N+](=O)[O-])cc2)s1)C(F)(F)F (stereo unspecified)	OXTR agonist 25.7 | OXTR ag confirm inactive | V1R ag counter 3x inactive

Screening results from PubChem.
